For data set [1], the system named is Rattus norvegicus. As to the kind of experiment: Tested for percent enhancement of carrageenan paw edema in rat, administered orally at a dose of one tenth of oral lethal dose in mice. The data set is classed as functional. Summed up: (§1)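 1 h later, 0.1 mL of 1% carrageenan was injected into the right hind-paw plantar tissue. Paw swelling was measured by mercury-displacement plethysmometry 3 h after carrageenan, compared with controls.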
For orientation: In the carrageenan paw model, swelling and tenderness develop within hours.

The nature of data set [2]: Lethal dose in mice determined by Litchfield and Wilcoxon methods after peroral administration. The data set is classed as toxicity, organism-based. The note with it: mouse, in vivo, po. An outline of the steps: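 Median lethal dose found after oral dosing of mice, four mice per dose level, and calculated by the Litchfield–Wilcoxon method.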
In data set [3] the target is T1, Cyclooxygenase (Bos taurus) (UniProt O62664+O62698). As to the kind of experiment: Inhibition of prostaglandin synthetase in bovine seminal vesicle microsomes using Beckman liquid scintillation counter at 10 e-5 M. As to conditions: Microsome.
The test system of data set [4] is Rattus norvegicus. As to the kind of experiment: Total score is the sum of scores obtained in the adjuvant arthritis, acute toxicity, carrageenan edema, and prostaglandin synthetase assay. The data set is classed as functional.
Data set [5] deals with Rattus norvegicus. The data set can be described thus: Percent inhibition of carrageenan paw edema in rat, administered orally at a dose of one tenth of oral lethal dose in mice. The class given is functional. An outline of the steps: as §1
For data set [6], the target named is T1, Cyclooxygenase (Bos taurus). As to the kind of experiment: Tested for Prostaglandin synthetase inhibition in Bovine seminal vesicle microsomes using Beckman liquid scintillation counter at 10 e-5 M. As to conditions: Microsome. The data set is classed as functional.
A short description of data set [7]: Toxic score (3) was measured as lethal dose in orally administered mice. The data set is classed as toxicity, organism-based. As to conditions: mouse, in vivo, po. An outline of the steps: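 Score derived from mouse oral LD50 (Litchfield–Wilcoxon, four mice per dose), in mg/kg: >1000 = 3; 500-1000 = 2; <500 = 1.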
Data set [8] is filed under the species Rattus norvegicus. As to the kind of experiment: Average percent inhibition (arthritis score=0) of the swelling of both injected and non injected paw was measured. The class given is functional. An outline of the steps:
(§2)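 Adjuvant arthritis in inbred female Lewis rats, groups of six, acclimatized 2 weeks. Arthritis induced by injecting 0.1 mL M. butyricum in mineral oil (3 mg/mL) into right hind paw plantar tissue. Oral dosing daily from adjuvant day to day 28: 10 (mg/kg)/day if mouse oral LD50 ≥1000 mg/kg, else 5 (mg/kg)/day. Swelling of injected and noninjected paws measured day 28 by mercury-displacement plethysmometry; mean percent inhibition scored 0–3.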

Data set [9] is filed under the species Rattus norvegicus. The data set can be described thus: Tested for inhibition in the rat paw not injected with […]. The data set is classed as functional. More on the design: concentration or dose not given beside the values. An outline of the steps:
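Adjuvant-induced arthritis, female Lewis rats, six per group: M. butyricum in mineral oil (3 mg/mL, 0.1 mL) injected into right hind paw plantar tissue. Daily oral dosing from adjuvant day to day 28, 10 or 5 (mg/kg)/day according to mouse oral LD50 (≥1000 or <1000 mg/kg). Injected and noninjected paw swelling read by mercury-displacement plethysmometry on day 28.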

For data set [10], the species on record is Rattus norvegicus. The data set can be described thus: Tested for enhancement in the rat paw injected with carrageenan. The data set is classed as functional.
For data set [11], the species on record is Rattus norvegicus. As to the kind of experiment: Tested for inhibition in the rat paw injected with carrageenan. Further details: concentration or dose not given beside the values. The data set is classed as functional.
Data set [12] is filed under the species Rattus norvegicus. As to the kind of experiment: Tested for enhancement in the rat paw not injected with carrageenan. The class given is functional.
The species entered for data set [13] is Rattus norvegicus. The data set can be described thus: Average percent inhibition (arthritis score=1) of the swelling of both injected and non injected paw was measured;values ranges from: […]-[…]. The data set is classed as functional.
For data set [14], the species on record is Rattus norvegicus. The data set can be described thus: Average percent inhibition (arthritis score=3) of the swelling of both injected and non injected paw was measured. The data set is classed as functional. An outline of the steps: as §2

Broadly, the LD50 is the dose at which mortality reaches 50%. One may read the inhibition as the share of the control response that was lost under treatment. Usually Inhibition stands for the percentage by which the read-out fell short of the control.

Each structure is given as a SMILES string.

Regarding `CC(C)(C)/N=C(/Nc1nccs1)Nc1cccc2ccccc12`, the Enhancement in data set [1] worked out at 19%. For the same molecule, the median lethal dose (LD50) in [2] was more than 1000 mg/kg. The molecule also gave an inhibition in [3] of 6.9%.
As to `Cc1cc(N/C(=N/C2(C)CCCC2)Nc2nccs2)c2ccccc2n1`, in data set [2], the LD50 is 600 mg/kg. The inhibition in data set [3] stood at 100%. Also, the Total score in data set [4] was 7. In data set [5], the Inhibition is 46%.
As to `CCOC(=O)c1cnc(/N=C(\Nc2cc(C)nc3ccccc23)NC2CCCCC2)s1`, the Enhancement in data set [1] amounted to 16%. The LD50 in data set [2] was more than 1000 mg/kg. For the same molecule, the inhibition in data set [3] came out at 15.6%.
In [2], `Cc1cc(N/C(=N/C(C)(C)C)NC2NC=CS2)c2ccccc2n1` (configuration not stated) gave an LD50 of 200 mg/kg. The inhibition in [6] was 1.3%. This molecule also showed an Inhibition in data set [5] of 41%.
In the case of `Cc1ccc2nc(C)cc(N/C(=N/C3CCCCC3)Nc3nccs3)c2c1`, the LD50 in [7] and in [2] was more than 1000 mg/kg each time. Besides, the Inhibition is less than 10% in data set [8], 0% in [9] and 65% in data set [5]. In [3], this molecule yielded an inhibition of 0.6%. The Total score in data set [4] is on record as 6. Moreover, the Enhancement in data set [10] turned out to be 21%.
Take `CC(C)(C)/N=C(\Nc1nccs1)Nc1cc(C(F)(F)F)nc2ccccc12`: the LD50 in data set [7] and in [2] was more than 1000 mg/kg each time. Moreover, the Inhibition is listed as less than 10% in data set [8], 2% in data set [9] and 28% in [5]. Besides, in [3], the inhibition stood at 75.4%. In addition, the Total score in data set [4] came to 7. For the same molecule, the Enhancement in [10] stood at 6%.
As to `CC(C)(C)/N=C(\Nc1nccs1)Nc1ccnc2cc(Cl)ccc12`, the LD50 in data set [7] and in [2] was more than 1000 mg/kg in each case. Further, the values for the Inhibition in data set [9], in [11] and in data set [5] were 8%, 26% and 61%, respectively. For the same molecule, the inhibition in data set [3] stood at 5.5%. Moreover, in data set [4], the Total score is 7.
As for `Cc1cc(N/C(=N/C(C)(C)C)Nn2cnnc2)c2ccccc2n1`, the Enhancement in data set [1] was 9%. Also, the LD50 in data set [2] is more than 1000 mg/kg.
Turning to `Cc1cc(N/C(=N/C2CCCCC2)Nc2nc3ccccc3[nH]2)c2ccccc2n1`, the Enhancement in data set [1] was found to be 13%. The same molecule came in with an LD50 in [2] of more than 1000 mg/kg. Besides, the inhibition in data set [3] was determined as 7.2%.
Take `Cc1cc(N/C(=N/C2CCCCC2)Nc2nc3ccccc3s2)c2ccccc2n1`: the Enhancement in [12] was found to be 4%; in data set [10] it was 7%. Besides, the LD50 in data set [7] and in data set [2] was more than 1000 mg/kg throughout. The Inhibition in data set [8] is less than 10%; in data set [5], 1%. Moreover, in data set [3], the inhibition was 76.1%. In addition, the Total score in [4] is listed as 6.
Turning to `CC(C)(C)/N=C(/Nc1nccs1)Nc1cccnc1Cl`, the LD50 in data set [2] was more than 1000 mg/kg. The molecule further yielded an inhibition in data set [6] of 10.1%. In addition, the Inhibition in data set [5] is 19%.
Consider `CCCCCCCCCC/N=C(\Nc1nccs1)Nc1cc(C)nc2ccccc12`, for which the LD50 in [2] is more than 1000 mg/kg. The molecule also had an inhibition in [6] of 4.5%. For the same molecule, the Inhibition in [5] was determined as 4%.
Consider `Cc1cc(N/C(=N\CC(C)(C)C)Nc2nccs2)c2ccccc2n1`, for which the Inhibition is on record as 29% in data set [13], 29% in [9], 31% in [11] and 66% in data set [5]. In [2], this molecule displayed an LD50 of 600 mg/kg. This molecule also showed an inhibition in data set [3] of 31.1%. Also, in data set [4], the Total score was 7.
`Cc1cc(N/C(=N\C(C)CCCC(C)C)Nc2nccs2)c2ccccc2n1` (configuration not stated) gave an LD50 in [2] of more than 1000 mg/kg. In data set [3], this molecule registered an inhibition of 1.7%. The Inhibition in data set [5] turned out to be 25%.
For the molecule `CCOC(=O)c1csc(/N=C(\Nc2cc(C)nc3ccccc23)NC(C)(C)C)n1`, the Enhancement in data set [1] was 36%. This molecule also registered an LD50 in [2] of more than 1000 mg/kg. Moreover, in data set [3], the inhibition turned out to be 71.8%.
As for `Cc1ccc2cc(N/C(=N\C(C)(C)C)Nc3nccs3)ccc2n1`, the LD50 in data set [2] was more than 1000 mg/kg. The inhibition in data set [3] was 3.7%. Also, the Inhibition in data set [5] came to 43%.
`CC(C)(C)/N=C(/Nc1nccs1)Nc1nccc2ccccc12` returned an LD50 in [2] of more than 1000 mg/kg. The molecule further gave an inhibition in data set [3] of 3.4%. In [5], the Inhibition is given as 18%.
In data set [2], `CCCc1cc(N/C(=N/C(C)(C)C)Nc2nccs2)c2ccccc2n1` yielded an LD50 of 600 mg/kg. In [3], this molecule came in with an inhibition of 74.1%. Besides, the Inhibition in data set [5] worked out at 51%.
For `Cc1cc(N/C(=N/C2CCCCC2)Nc2nnc(S)s2)c2ccccc2n1` the same measures were more than 1000 mg/kg, 7% and 36%.
For `CC(C)(C)N=C(Nc1nccs1)Nc1nccs1` the same measures were more than 1000 mg/kg, 13.1% and 49%.
On to `CC(C)(C)/N=C(\Nc1ccc2ccccc2c1)Nc1nccs1`, for which the Enhancement in data set [1] was 17%. For the same molecule, the LD50 in [2] was more than 1000 mg/kg. Besides, in [3], the inhibition is 1.7%.
Take `Cc1cc(N/C(=N/C2CCCCC2)Nc2nc(C(=O)O)cs2)c2ccccc2n1`: the LD50 in data set [2] is more than 1000 mg/kg. The molecule also gave an inhibition in data set [3] of 2.9%. In [5], the Inhibition was found to be 9%.
As to `CCOC(=O)c1cnc(/N=C(\Nc2cc(C)nc3ccccc23)NC(C)(C)C)s1`, the LD50 in [2] is more than 1000 mg/kg. The same molecule returned an inhibition in [3] of 15.8%. In addition, in data set [5], the Inhibition is listed as 16%.
`Cc1cc(N/C(=N\C2CCCC2)Nc2nccs2)c2ccccc2n1` registered an LD50 in [2] of 600 mg/kg. Moreover, the inhibition in [3] came to 58.7%. Besides, the Inhibition in [5] is 52%.
For `CCCCCCCCCCCCCCCCCC/N=C(\Nc1nccs1)Nc1cc(C)nc2ccccc12.Cl` the same measures were more than 1000 mg/kg, 7% and 5%.
`Cc1cc(N/C(=N/C2CCC(C)CC2)Nc2nccs2)c2ccccc2n1` (configuration not stated) gave an LD50 in [2] of more than 1000 mg/kg. This molecule also had an inhibition in data set [3] of 12.6%. Further, the Inhibition in data set [5] is recorded as 39%.
On the same counts, the results for `Cc1cc(N/C(=N/CC(C)C)Nc2nccs2)c2ccccc2n1` are 1000 mg/kg, 18% and 57%.
As for `c1ccc2c(N/C(=N/C3CCCCC3)Nc3nccs3)ccnc2c1`, in data set [2], the LD50 is more than 1000 mg/kg. The inhibition in data set [3] amounted to 21.2%. Further, in [5], the Inhibition came out at 46%.
On to `Cc1csc(/N=C(\Nc2cc(C)nc3ccccc23)NC(C)(C)C)n1`, for which the LD50 was more than 1000 mg/kg in data set [7] and 600 mg/kg in [2]. The Inhibition was 59% in [9], 53% in [11], “>=50%” in [14] and 31% in data set [5]. Moreover, the inhibition in data set [3] amounted to 95.1%. The Total score in data set [4] came out at 9.
`CC(C)(C)/N=C(\Nc1ccccc1)Nc1nccs1` yielded an LD50 in [2] of more than 1000 mg/kg. This molecule returned an inhibition in data set [3] of 6.4%. Further, the Inhibition in [5] was 24%.
In data set [2], `Cc1cc(NC(=N)NC(C)(C)C)c2ccccc2n1` displayed an LD50 of 100 mg/kg. The same molecule came in with an inhibition in data set [3] of 11.7%. Also, the Inhibition in data set [5] turned out to be 5%.
Molecule `CC/N=C(/Nc1nccs1)Nc1cc(C)nc2ccccc12` registered an LD50 in data set [2] of 100 mg/kg. The molecule also showed an inhibition in data set [3] of 8%. The molecule further showed an Inhibition in data set [5] of 56%.
In data set [2], `Cc1cc(N/C(=N/C2CCCCC2)Nc2nncs2)c2ccccc2n1` had an LD50 of 250 mg/kg. Also, the inhibition in data set [3] was 15.1%. In addition, the Inhibition in data set [5] stood at 40%.

The values are drawn from ChEMBL document CHEMBL1121519, “Basic antiinflammatory compounds. N,N',N''-Trisubstituted guanidines” (J Med Chem, 1980).
